Experimental data taken from ChEMBL document CHEMBL4017537, “Discovery of a Potent and Specific M. tuberculosis Leucyl-tRNA Synthetase Inhibitor: (S)-3-(Aminomethyl)-4-chloro-7-(2-hydroxyethoxy)benzo[c][1,2]oxaborol-1(3H)-ol (GSK656)” (J Med Chem, 2017).
In brackets after ≈: the same amount, converted by molar mass.

Tests used:
[1] = tested on: Mycobacterium tuberculosis; experiment: Antimicrobial activity against Mycobacterium tuberculosis H37Rv infected in C57BL/6J mouse assessed as 2 log reduction in bacterial load in lungs administered qd for 8 consecutive days starting on day 1 post infection measured 24 hrs post last dose; type: functional
[2] = tested on: cytoplasmic LeuRS; experiment: Selectivity index, ratio of EC50 for inhibition of cytoplasmic LeuRS in HepG2 cells assessed as reduction in protein synthesis to MIC for Mycobacterium tuberculosis H37Rv; type: toxicity, cell-based; settings: human, read-out: Selectivity Index
Summary of the method: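 Ratio of HepG2 protein-synthesis EC50 to MIC against M. tuberculosis H37Rv.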

[3] = biological target: T1, Leucine--tRNA ligase (Mycobacterium tuberculosis (strain ATCC 25618 / H37Rv), UniProt P9WFV1); experiment: Inhibition of Mycobacterium tuberculosis H37Rv N-terminal 6His-tagged LeuRS expressed in Escherichia coli BL21(DE3) assessed as L-[14C]leucine incorporation in to Escherichia coli tRNA after 20 mins by liquid scintillation counting analysis
T1 sequence (P9WFV1 whole entry): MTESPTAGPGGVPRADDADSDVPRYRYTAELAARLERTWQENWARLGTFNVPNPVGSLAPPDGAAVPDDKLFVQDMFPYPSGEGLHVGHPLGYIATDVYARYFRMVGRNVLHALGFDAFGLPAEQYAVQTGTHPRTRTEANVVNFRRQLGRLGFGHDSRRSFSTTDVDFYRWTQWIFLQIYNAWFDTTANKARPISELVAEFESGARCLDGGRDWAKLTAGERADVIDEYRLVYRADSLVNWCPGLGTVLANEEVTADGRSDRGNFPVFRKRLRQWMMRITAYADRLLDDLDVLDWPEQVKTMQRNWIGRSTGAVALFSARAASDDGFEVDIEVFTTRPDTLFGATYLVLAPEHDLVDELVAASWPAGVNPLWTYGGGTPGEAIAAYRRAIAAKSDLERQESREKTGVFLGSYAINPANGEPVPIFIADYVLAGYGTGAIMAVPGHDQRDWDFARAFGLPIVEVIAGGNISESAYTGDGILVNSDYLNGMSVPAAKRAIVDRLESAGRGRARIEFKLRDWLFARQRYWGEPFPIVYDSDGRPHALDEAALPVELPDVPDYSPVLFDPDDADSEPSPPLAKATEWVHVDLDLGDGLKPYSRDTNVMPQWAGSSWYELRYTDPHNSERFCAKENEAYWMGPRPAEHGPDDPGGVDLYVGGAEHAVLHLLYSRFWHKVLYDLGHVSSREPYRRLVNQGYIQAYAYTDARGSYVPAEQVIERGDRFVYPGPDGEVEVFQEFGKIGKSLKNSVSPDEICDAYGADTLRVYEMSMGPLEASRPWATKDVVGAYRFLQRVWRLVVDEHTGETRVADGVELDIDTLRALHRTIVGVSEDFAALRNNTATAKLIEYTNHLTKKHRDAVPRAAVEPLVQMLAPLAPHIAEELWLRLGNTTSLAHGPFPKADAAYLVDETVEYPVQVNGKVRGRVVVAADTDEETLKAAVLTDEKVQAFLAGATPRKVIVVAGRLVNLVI
Summary of the method: (§1)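 N-terminal His6-tagged LeuRS expressed in E. coli BL21(DE3), codon-optimized. 50 mM HEPES-KOH pH 8.0, 30 mM MgCl2, 30 mM KCl, 13 μM L-[14C]leucine, 15 μM tRNA (E. coli total; brewer's yeast for human cytoplasmic enzyme), 0.02% BSA, 1 mM DTT, 30 °C. Inhibitor preincubated 20 min, started with 4 mM ATP, TCA-quenched after 7 min, filtered, scintillation counted; four-parameter logistic IC50.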

[4] = biological target: Leucine--tRNA ligase, cytoplasmic (Homo sapiens, UniProt Q9P2J5); experiment: Inhibition of cytoplasmic LeuRS in human HepG2 cells assessed as reduction in protein synthesis preincubated for 48 hrs followed by L-[14C]leucine addition measured after 3 hrs by liquid scintillation counting analysis; type: cell-based
Summary of the method: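 HepG2 cells in DMEM/10% FCS, 3000 cells/well, exposed to compound dilutions (0.5% DMSO final) for 48 h at 37 °C. Medium then replaced with fresh medium containing 0.5 μCi L-[14C]leucine and the same compound levels for 3 h. Cells trypsinised, precipitated in ice-cold 20% TCA, filtered, washed, scintillation counted; curve-fit EC50; mean of at least duplicates.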

[5] = biological target: T2, Leucine--tRNA ligase, mitochondrial (Homo sapiens, UniProt Q15031); experiment: Inhibition of human N-terminal 6His-tagged mitochondrial LeuRS expressed in Escherichia coli BL21(DE3) assessed as L-[14C]leucine incorporation in to Escherichia coli tRNA after 20 mins by liquid scintillation counting analysis; summary of the method: as §1
T2 sequence (Q15031 whole entry): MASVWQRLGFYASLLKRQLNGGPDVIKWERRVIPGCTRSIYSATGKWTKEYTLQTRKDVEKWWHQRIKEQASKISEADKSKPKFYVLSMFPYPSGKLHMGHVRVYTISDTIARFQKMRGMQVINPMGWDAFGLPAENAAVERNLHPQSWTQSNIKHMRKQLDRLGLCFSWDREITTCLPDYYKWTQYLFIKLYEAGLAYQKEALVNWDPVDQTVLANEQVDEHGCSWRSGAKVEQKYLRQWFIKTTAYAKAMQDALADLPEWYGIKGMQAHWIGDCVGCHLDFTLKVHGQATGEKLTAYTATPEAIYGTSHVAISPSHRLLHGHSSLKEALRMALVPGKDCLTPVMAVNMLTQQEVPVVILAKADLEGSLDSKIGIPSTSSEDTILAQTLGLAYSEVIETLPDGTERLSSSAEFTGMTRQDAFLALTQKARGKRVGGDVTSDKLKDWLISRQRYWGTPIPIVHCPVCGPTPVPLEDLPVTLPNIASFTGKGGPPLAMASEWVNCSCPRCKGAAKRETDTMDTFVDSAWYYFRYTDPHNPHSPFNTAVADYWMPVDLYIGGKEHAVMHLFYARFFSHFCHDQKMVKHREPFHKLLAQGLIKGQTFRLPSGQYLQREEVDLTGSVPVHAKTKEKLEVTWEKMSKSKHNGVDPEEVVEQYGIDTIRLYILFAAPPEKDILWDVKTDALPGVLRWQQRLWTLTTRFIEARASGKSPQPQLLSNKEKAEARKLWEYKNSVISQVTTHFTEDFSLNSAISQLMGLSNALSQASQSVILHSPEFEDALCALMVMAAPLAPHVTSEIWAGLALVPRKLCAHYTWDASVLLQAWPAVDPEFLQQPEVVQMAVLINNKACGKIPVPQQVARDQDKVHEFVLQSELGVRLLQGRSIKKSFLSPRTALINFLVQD

[6] = tested on: HepG2; experiment: Cytotoxicity against human HepG2 cells assessed as reduction in cell viability after 48 hrs by CellTiter-Glo assay; type: cell-based; settings: HepG2, 48 h
Summary of the method: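 HepG2 cells seeded at 10 000/well in EMEM with 5% FCS and 2 mM glutamine. After 24 h, ten 1:2 serial compound dilutions (0.5% DMSO final) added in duplicate for 48 h. Read-out by CellTiter-Glo luminescence per table footnote; the method text also describes resazurin fluorescence (ex 515/em 590 nm). Sigmoidal variable-slope fit.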

[7] = tested on: Mycobacterium tuberculosis; experiment: Antimicrobial activity against Mycobacterium tuberculosis H37Rv; type: functional
[8] = Oral bioavailability in CD-1 mouse at 30 mg/kg administered via gavage after 24 hrs by LC-MS/MS analysis; type: ADME, organism-based; settings: in vivo

Chain of Leucine--tRNA ligase, cytoplasmic (Q9P2J5 whole entry): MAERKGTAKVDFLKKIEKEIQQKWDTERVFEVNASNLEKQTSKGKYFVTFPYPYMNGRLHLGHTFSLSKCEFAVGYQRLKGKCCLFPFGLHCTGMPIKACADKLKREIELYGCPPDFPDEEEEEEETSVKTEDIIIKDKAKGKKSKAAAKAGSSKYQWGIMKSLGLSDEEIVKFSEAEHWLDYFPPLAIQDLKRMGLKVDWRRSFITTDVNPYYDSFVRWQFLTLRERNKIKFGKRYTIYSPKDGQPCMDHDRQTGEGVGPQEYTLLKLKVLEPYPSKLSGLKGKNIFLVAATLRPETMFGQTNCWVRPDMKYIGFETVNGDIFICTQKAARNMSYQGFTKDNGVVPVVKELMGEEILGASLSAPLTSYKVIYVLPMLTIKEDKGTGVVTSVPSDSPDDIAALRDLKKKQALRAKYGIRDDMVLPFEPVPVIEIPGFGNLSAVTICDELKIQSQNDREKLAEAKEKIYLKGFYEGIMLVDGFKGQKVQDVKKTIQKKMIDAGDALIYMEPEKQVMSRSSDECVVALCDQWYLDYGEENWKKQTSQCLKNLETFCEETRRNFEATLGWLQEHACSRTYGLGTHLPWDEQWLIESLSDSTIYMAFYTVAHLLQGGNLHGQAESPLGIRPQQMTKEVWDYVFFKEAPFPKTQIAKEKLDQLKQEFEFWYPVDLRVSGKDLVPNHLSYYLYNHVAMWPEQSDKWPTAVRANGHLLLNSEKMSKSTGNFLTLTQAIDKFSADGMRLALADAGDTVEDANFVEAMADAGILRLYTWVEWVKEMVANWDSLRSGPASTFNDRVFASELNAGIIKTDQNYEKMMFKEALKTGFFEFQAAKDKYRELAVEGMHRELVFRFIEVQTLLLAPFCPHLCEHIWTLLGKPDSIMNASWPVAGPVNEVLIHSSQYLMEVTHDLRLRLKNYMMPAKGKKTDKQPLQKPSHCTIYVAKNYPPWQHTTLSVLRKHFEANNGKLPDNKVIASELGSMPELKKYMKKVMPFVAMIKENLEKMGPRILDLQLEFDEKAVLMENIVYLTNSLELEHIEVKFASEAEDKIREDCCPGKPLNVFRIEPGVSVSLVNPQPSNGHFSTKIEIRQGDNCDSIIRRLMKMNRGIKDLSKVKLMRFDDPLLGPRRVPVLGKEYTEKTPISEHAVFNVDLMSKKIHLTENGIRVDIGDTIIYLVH

Row | Structure (SMILES) | ED99 [1] | selectivity ratio [2] | IC50 [3] | EC50 [4] | IC50 [5] | EC50 [6] | MIC [7] | bioavailability [8]
1 | Cl.NC[C@H]1OB(O)c2c(OCCO)ccc(Cl)c21 | 0.4 mg/kg | 1710 | 0.2 µM | 137 µM | > 300 µM | 381 µM | 0.08 µM | 
2 | CCOc1ccc(Br)c2c1B(O)O[C@@H]2CN | < 1 mg/kg | 305 | 0.075 µM | 30.5 µM | > 300 µM | 47.1 µM | 0.1 µM (≈ 0.0286 µg/mL) | 100%
